Results as given in ChEMBL document CHEMBL4041486, “Vobasinyl-Iboga Alkaloids from Tabernaemontana elegans: Cell Cycle Arrest and Apoptosis-Inducing Activity in HCT116 Colon Cancer Cells” (J Nat Prod, 2016).

Tests used:
HCT-116 [1] = assay: Cell cycle arrest in human HCT116 cells assessed as accumulation at G1 phase at 2 times antiproliferative IC50 after 24 hrs by propidium iodide staining based flow cytometry (reference value: 31%); type: functional
HCT-116 [2] = assay: Cell cycle arrest in human HCT116 cells assessed as accumulation at S phase at 2 times antiproliferative IC50 after 24 hrs by propidium iodide staining based flow cytometry (reference value: 38.8%); type: functional
HepG2 = assay: Growth inhibition of human HepG2 cells after 72 hrs by MTS assay; type: functional, cell-based; conditions: HepG2, 72 h
Procedure, shortened: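 HepG2 grown in DMEM with 10% FBS and 1% nonessential amino acids; 5000 cells/well; medium replaced with DMSO-dissolved compound 24 h post-seeding, 72 h exposure. MTS formazan absorbance read at 490 nm. IC50 derived with 95% CI; at least three independent experiments.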

HCT-116 [3] = assay: Induction of apoptosis in human HCT116 cells assessed as caspase-3/7 activation at antiproliferative IC50 after 24 hrs by Caspase-Glo assay relative to 5-fluorouracil; type: functional
Procedure, shortened: (§1)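 HCT116 at 5000 cells/well exposed 24 h. Caspase-Glo 3/7 reagent (DEVD-aminoluciferin substrate) 75 μL/well, 30 min room temperature for lysis and signal build-up; luminescence read. Activity expressed as fold of the reference treatment (DMSO vehicle or 5-FU); mean ± SEM, at least three experiments.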

HCT-116 [4] = assay: Induction of apoptosis in human HCT116 cells assessed as apoptotic nuclei at antiproliferative IC50 after 24 hrs by Hoechst 33258 staining based fluorescence microscopic method (reference value: <2%); type: functional
Procedure, shortened: (§2)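 HCT116 seeded 150 000 cells per 35 mm dish; treated 24 h, fixed in 4% paraformaldehyde in PBS pH 7.4, 10 min 25 °C, stained Hoechst 33258 5 μg/mL, 5 min. Fluorescence microscopy; condensed or fragmented chromatin scored apoptotic; three random fields of about 100 nuclei per sample; percent apoptotic nuclei, mean ± SEM, ≥3 experiments.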

HCT-116 [5] = assay: Cell cycle arrest in human HCT116 cells assessed as accumulation at G2/M phase at 2 times antiproliferative IC50 after 24 hrs by propidium iodide staining based flow cytometry (reference value: 30.2%); type: functional
HCT-116 [6] = assay: Cell cycle arrest in human HCT116 cells assessed as accumulation at G1 phase at antiproliferative IC50 after 24 hrs by propidium iodide staining based flow cytometry (reference value: 31%); type: functional
HCT-116 [7] = assay: Cell cycle arrest in human HCT116 cells assessed as accumulation at S phase at antiproliferative IC50 after 24 hrs by propidium iodide staining based flow cytometry (reference value: 38.8%); type: functional
HCT-116 [8] = assay: Growth inhibition of human HCT116 cells after 72 hrs by MTS assay; type: functional, cell-based; conditions: HCT-116, 72 h
Procedure, shortened: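 HCT116 grown in McCoy's 5A, 10% FBS, 37 °C, 5% CO2; 5000 cells/well; compound in DMSO added 24 h after plating, 72 h exposure. Viability by MTS/PMS reduction to formazan, absorbance 490 nm. IC50 with 95% CI by curve fit; at least three independent experiments.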

HCT-116 [9] = assay: Cytotoxicity against human HCT116 cells assessed as cell death at antiproliferative IC50 after 72 hrs by LDH release assay relative to control; type: functional
Procedure, shortened: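 HCT116 cells grown in McCoy's 5A with 10% FBS at 37 °C, 5% CO2, and treated 24 h after plating for 72 h with compound or DMSO vehicle. Supernatants were spun at 250g for 2 min, and attached cells were lysed. LDH reagent was added for 15 min at room temperature in the dark, and absorbance was read at 490/620 nm. Release = supernatant/(supernatant + lysate) LDH, fold over DMSO; mean ± SEM, ≥3 experiments.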

HCT-116 [10] = assay: Induction of apoptosis in human HCT116 cells assessed as caspase-3/7 activation at antiproliferative IC50 after 24 hrs by Caspase-Glo assay relative to DMSO control; type: functional; procedure, shortened: as §1
HCT-116 [11] = assay: Cell cycle arrest in human HCT116 cells assessed as accumulation at G2/M phase at antiproliferative IC50 after 24 hrs by propidium iodide staining based flow cytometry (reference value: 30.2%); type: functional
HCT-116 [12] = assay: Induction of apoptosis in human HCT116 cells assessed as apoptotic nuclei at 2 times antiproliferative IC50 after 24 hrs by Hoechst 33258 staining based fluorescence microscopic method (reference value: <2%); type: functional; procedure, shortened: as §2

Structure (SMILES) | Activity (HCT-116 [1]) | Activity (HCT-116 [2]) [%] | IC50 (HepG2) [µM] | fold change (FC) (HCT-116 [3]) | Activity (HCT-116 [4]) [%] | Activity (HCT-116 [5]) | Activity (HCT-116 [6]) | Activity (HCT-116 [7]) [%] | IC50 (HCT-116 [8]) [µM] | fold change (FC) (HCT-116 [9]) | fold change (FC) (HCT-116 [10]) | Activity (HCT-116 [11]) | Activity (HCT-116 [12]) [%]
CC[C@H]1CN(C)[C@H]2Cc3c([nH]c4ccccc34)[C@H](c3cc4c5c([nH]c4cc3OC)C3(C(=O)OC)C[C@@H]4C[C@H](CC)[C@@H]3N(CC5)C4)C[C@@H]1C2C(=O)OC (stereo partly drawn) | 27.7% | 28.5 | > 10 | 1.5 - 3.7 | 31 | 43.8 - 47% | 2.39% | 21.9 | 8.5 | 2.5 - 2.8 | 1.6 - 5.2 | 75.7 - 77% | 40
CC[C@@H]1CN(C)[C@H]2Cc3c([nH]c4ccccc34)[C@H](c3c(OC)ccc4c5c([nH]c34)C3(C(=O)OC)C[C@@H]4C[C@H](CC)[C@@H]3N(CC5)C4)C[C@@H]1C2C(=O)OC (stereo partly drawn) |  |  | > 10 |  |  |  |  |  | > 10 |  |  |  | 
CC[C@H]1CN(C)[C@H]2Cc3c([nH]c4ccccc34)[C@H](c3c(OC)ccc4c5c([nH]c34)C3(C(=O)OC)CC4C[C@H](CC)[C@@H]3N(CC5)C4=O)C[C@@H]1C2C(=O)OC (stereo partly drawn) | 62 - 67.2% | 15.9 | > 10 | 1.5 - 3.7 | 16 | 16.9% | 41.7 - 46% | 36.5 | > 10 | 2.5 - 2.8 | 1.6 - 5.2 | 21.8% | 25
CC[C@H]1CN(C)[C@H]2Cc3c([nH]c4ccccc34)[C@H](c3cc4c5c([nH]c4cc3OC)C3(C(=O)OC)CC4C[C@H](CC)[C@@H]3N(CC5)C4=O)C[C@@H]1C2C(=O)OC (stereo partly drawn) | 32% | 17.5 | > 10 | 1.5 - 3.7 | 16 | 44 - 50.5% | 34.4% | 39.4 | 8.8 | 2.5 - 2.8 | 1.6 - 5.2 | 26.2 - 32% | 37
CC[C@H]1CN(C)[C@H]2Cc3c([nH]c4ccccc34)[C@H](c3c(OC)ccc4c5c([nH]c34)C3(C(=O)OC)C[C@@H]4C[C@H]([C@H](C)O)[C@@H]3N(CC5)C4)C[C@@H]1C2C(=O)OC (stereo partly drawn) | 55 - 65% | 19.3 | > 10 | 1.5 - 3.7 | 11 | 15.7% | 42.3 - 49% | 39.3 | 8.4 | 2.5 - 2.8 | 1.6 - 5.2 | 18.5% | 13
O=c1[nH]cc(F)c(=O)[nH]1 [FLUOROURACIL] | 39.8% | 55.7 | > 10 |  |  | 4.48% | 21.3% | 78.7 | 2.5 | 2.2 - 2.5 |  | 0% | 
